B1: tRNA (parent)
chain: GUUCCGUUGGCGUAAUGGUAACGCGUCUCCCUCCUAAGGAGAAGACUGCGGGUUCGAGUCCCGUACGGAACG

Variants at the floor of the assay were thinned out.

The variants in this series derive from B1. Put plainly: yeast fitness relative to wild type (ratio to wild type); higher = fitter; tRNA-Arg(CCU), competitive growth, 37 C, YPD. Summed up: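 Changes in genotype frequencies gave Darwinian fitness relative to wild type. Frequencies were read by 100-nucleotide paired-end sequencing of gene amplicons before and after pooled Saccharomyces cerevisiae strains, carrying tRNA-Arg(CCU) gene variants at the native locus, were competed in YPD at 37°C for 24 hours in six replicates. A genotype was kept only with ≥ 100 starting reads, and estimates < 0.5 were set to 0.5.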
Turning to GUUUCGUUGGCGUAAUGGUAACGCGUCUCCCUCCUAAGGAGAAGACUGCGGGUUCGAGUCCCGAACGGAUCG [C4U U64A A70U], the yeast fitness is 0.66.

As for GUUCAGUUGGCGUAAUGGUGACGCGUCUCCCUCCGAAGGAAAAGACUGCGGGUUCAAGUCCCGUACGGACCG [C5A A20G U35G G41A G56A A70C], the yeast fitness is no more than 0.5.

Consider GUUCAGUUGGCGUAAUGGUCACGCGUCUCCCUCCUAAGGAGAAGACUGCGGGUUCGAGUCCCGUACGGAACG [C5A A20C], for which the yeast fitness turned out to be 0.799.

As to GUUCAGUUGGCGUAAUGGUGACGCGUCUCCCUCCUAAGGAGAAGACUGCGGGUUCGAGUCCCGUACGGAACG [C5A A20G], the yeast fitness was 0.933.

For GUUCAGUUGGCGUAAUGGUCACGCGUCUCCCUCCUCAGGAGAAGCCUGCGGGUUCGAGUCCCGUACGGAACG [C5A A20C A36C A45C], the yeast fitness is no more than 0.5.

Regarding GUUCAGUUGGCGUAUUGGUAUCGCGUCUCCCUCCUAAGGAGAAGACUGCGGGUUCGAGUCUCGUACGGCACG [C5A A15U A21U C61U A69C], the yeast fitness was no more than 0.5.

For the variant GUUCAGUUGGCGUAUUGGUAUCGCGUCUCCCUCCUAAGGAGAAGACUGCGGGUUCGAGUCCCGUAUUGAGCG [C5A A15U A21U C66U G67U A70G], the yeast fitness was no more than 0.5.

For GUUCAGUUGGCGUGAUGGUAAGGCGUUUCCCUCCUAUGGAGAAGACUGCGGGUUCGAGUCCCGUACGGAACG [C5A A14G C22G C27U A37U], the yeast fitness is no more than 0.5.

Take GUUCAGUUGGCGUAAUGGUUACGCGUCUCCCUCCUAGGGAGAAGACUGCGGGUUCGAGUCCCGUACGGAACG [C5A A20U A37G]: the yeast fitness is no more than 0.5.

Take GUUCAGUUGGCGUAAUGGUCAAGCGUCUCCCUCCUCAGGAGAAGACUGCGGGUUCGAGUCCCGUACGGUACG [C5A A20C C22A A36C A69U]: the yeast fitness was 0.587.

Take GUUCAGUUGGCGUAAUGGUCAAGUGUCUCCUUCCUAAGGAGAAGACUGCGGGUUCGAGUCCCGUACGGAACG [C5A A20C C22A C24U C31U]: the yeast fitness was 0.685.

GUUCAGUUGGCGUAAUGGUUACGCGUCUCCCUCCUAAGGAGAAGACUGCGGGUUCGAGUCCCGUACGGAGCG [C5A A20U A70G]: the yeast fitness was no more than 0.5.

Regarding GUUCAGUUGGCGUAUUGGUAUCGCGUCUCCCUCCUAAGGAGAAGACUGCGGGUUCGAGUCCCGUACGGAACG [C5A A15U A21U], the yeast fitness amounted to 0.56.

As for GUUCAGUUGGCGUAAUGGUUACGCGUCUCCGUCCUAAGGAGAAGACUGCGGGUUCGAGUCUCGUACGGAACG [C5A A20U C31G C61U], the yeast fitness is no more than 0.5.

Consider GUUCAGUUGGCGUCAUGGUAACGCGUCUACCUCCUAAGGACAAGACUGCGGGUUCGAGUCCCGUACGGAACG [C5A A14C C29A G41C], for which the yeast fitness is 0.683.

As to GUUCAGUUGGCGUAAUGGUGACGCGACUCCCUCCUAAGGGGAAGACUGCGGGUUCGACUCCCGUACUGAACG [C5A A20G U26A A40G G58C G67U], the yeast fitness is no more than 0.5.

On to GUUCAGUUGGCGUAAUGGUGACGCGCCUCCCUCCUAAGGCGAAGACUGCGGGUUCGAGUCCCGUACGGAACG [C5A A20G U26C A40C], for which the yeast fitness was no more than 0.5.

In the case of GUUCAGUUGGCGUAAUGGUGACGCGUCUCCCUCCUAAGGAGAAGACUGCGGGUUCGAGUCCCGUUCGGAACG [C5A A20G A65U], the yeast fitness was no more than 0.5.

With GUUCAGUUGGCGUAAUGGUCACGCGUCUGCCUCCUAAGGAGAAGACUGCGGGUUCGAGUCCCGUUCGGAACG [C5A A20C C29G A65U], the yeast fitness was no more than 0.5.

Consider GUUCAGUUGGCGUGAUCGUAACGCGUCUACCUGUUUAGGAGAAGACUGCGGGUUCGAGUCCCGUACGGAACG [C5A A14G G17C C29A C33G C34U A36U], for which the yeast fitness was determined as 0.648.

For the variant GUUCAGUUGGCGUACAGGUAACGCGUCUCCGUCUUAAGGAGAAGACUGCGGGUUCGAGUCCCGUACGGUACG [C5A A15C U16A C31G C34U A69U], the yeast fitness is no more than 0.5.

With GUUCAGUUGGCGUCAUGGUAACGCGUCUCCCUCCUAAGGAGAAGACUGCGGGUUCGAGUCCCGUACGGAACG [C5A A14C], the yeast fitness was determined as 0.603.

In the case of GUUCAGUUGGCGUGAUGGUAACGAGUCUCCCUCCUAAGGAGAGGACUGCGGGUUCGAGUCCCUUACGGAACG [C5A A14G C24A A43G G63U], the yeast fitness is no more than 0.5.

For GUUCAGUUGGCGUAAUGGUACCGCGUCUCCCUCCUAAGGAGAAGACUGCGGGUUCGAGUCCCGUACGGAACG [C5A A21C], the yeast fitness was 0.821.

Regarding GUUCAGUUGGCGUAAUGGUUACGCGUCUCCGUCCUAAGGAGAAGACUGGGGGUUCGAGUCCCGUACGGAACG [C5A A20U C31G C49G], the yeast fitness is no more than 0.5.

For GUUCAGUUGGCGUGAUGGUAACGCGUCUCCCUCCUAAGGGAAAGUCUGCGGGCUCGCGUCCCGUACGGAACG [C5A A14G A40G G41A A45U U53C A57C], the yeast fitness was no more than 0.5.

With GUUCAGUUGGCGUACUGGUAACGCGUCUCCCUCCUAAGGAGAAGACUGCGGGUUCGAGUCCUGUACGGAACG [C5A A15C C62U], the yeast fitness is no more than 0.5.

GUUCAGUUGGCGUAUUGGUAUCGCGUCUCCCCCCUAAGGAGAAGACUGCGGGUUCGAGUCCCGUACGGAACG [C5A A15U A21U U32C]: the yeast fitness is no more than 0.5.

Consider GUUCAGUUGGCGUAUUGGUAACGCGUCUCCCUCCUAAGGAGAAGACCGCGGGUUCGAGUCCCGUACGGAACG [C5A A15U U47C], for which the yeast fitness is no more than 0.5.

Take GUUCAGUUGGCGUAAUGGUUACGCGUCUACCUCCUAAGGAGAAGACUGCGGGUUCGAGUCCCGUACGAAACG [C5A A20U C29A G68A]: the yeast fitness was no more than 0.5.

GUUCAGUUGGCGUAAUGGUUACGCGUGUCCCUCCUAAGGAAAAGACUGCGGGUUCGUGUCCCGAACGGAACG [C5A A20U C27G G41A A57U U64A]: the yeast fitness was 0.642.

Consider GUUCAGUUGGCGUAAUGGUUACGCGUAUCCCUCCUAAGGAGGGGACUGCGGGUUCGCGUCCCGUACCGAACG [C5A A20U C27A A42G A43G A57C G67C], for which the yeast fitness came to 0.565.

Regarding GUUCAGUUGGCGUAAUGGUCAAGCGUCUCCCUCCUCAGGAGAAGACUGCGGGUUAGAGUCCCGUACGGUACG [C5A A20C C22A A36C C55A A69U], the yeast fitness was no more than 0.5.

Regarding GUUCAGUUGGCGUCGUGGUAACGCGUCUCCCUCCUAAGGAGAAGACUGAGGGUUCGAGUCCCGUACGGAACG [C5A A14C A15G C49A], the yeast fitness was 0.572.

Turning to GUUCAGUUGGCGUAAUGGUGACGUGUCUCCCUCCUAACGAGAAGACUGCGGGUUCCAGUCCCGUACGGAACG [C5A A20G C24U G38C G56C], the yeast fitness was no more than 0.5.

With GUUCAGUUGGCGUGAUGGUAACGCGUCUCCCUCCUAAGGAGAAGACUGCGGGUUCGAGUGCCGUACGGAACG [C5A A14G C60G], the yeast fitness is no more than 0.5.

For GUUCAGUUGGCGUAUUGGUAACGCGUCUCCCUCCUAAGGAGAAGACUGCGGGUUCGAGUCCCGCACGGAACG [C5A A15U U64C], the yeast fitness is 0.615.

The values are drawn from the RNAGym collection of RNA variant scans (doi:10.1126/science.aae0568).
